Data on five compounds can be found in ChEMBL document CHEMBL1240383, “Acquisition of flucytosine, azole, and caspofungin resistance in Candida glabrata bloodstream isolates serially obtained from a hematopoietic stem cell transplant recipient” (2010).

≈ marks a conversion by molar mass, not a printed value. Some results are limits rather than exact numbers.

Test [1] relates to Nakaseomyces glabratus. The test can be described thus: Antimicrobial activity against flucytosine, azole, and caspofungin resistant Candida glabrata bloodstream isolate 3 harboring Fur1 G190D mutation serially obtained from hematopoietic stem cell transplant recipient by Etest.
Test [2] deals with Nakaseomyces glabratus. The experiment in a line: Antimicrobial activity against flucytosine, azole, and caspofungin resistant Candida glabrata bloodstream isolate 1 serially obtained from hematopoietic stem cell transplant recipient by Etest. In kind it is functional. The essentials:
(§1)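 MICs by Etest following the strip maker's instructions, with C. parapsilosis ATCC 22019 as control strain. FLC, VRC and 5FC were interpreted by published CLSI criteria. For caspofungin a susceptibility breakpoint of ≤2 mg/liter was used. Isolates were serial C. glabrata blood-culture isolates from one patient, judged the same genotype by PCR of 8 microsatellite regions with fluorescent primers.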

Test [3] concerns Nakaseomyces glabratus. The test can be described thus: Antimicrobial activity against flucytosine, azole, and caspofungin resistant Candida glabrata bloodstream isolate 2 harboring Fur1 G190D mutation serially obtained from hematopoietic stem cell transplant recipient by Etest.
Test [4] concerns Nakaseomyces glabratus. The experiment in a line: Antimicrobial activity against flucytosine, azole, and caspofungin resistant Candida glabrata bloodstream isolate 5 harboring FKS2 T1988C mutation and overexpressing CDR1 and CDR2 genes serially obtained from hematopoietic stem cell transplant recipient by Etest. The class given is functional. In short, it runs like this: as §1

Test [5] deals with Nakaseomyces glabratus. The test can be described thus: Antimicrobial activity against flucytosine, azole, and caspofungin resistant Candida glabrata bloodstream isolate 4 harboring FKS2 T1988C mutation and overexpressing CDR1 and CDR2 genes serially obtained from hematopoietic stem cell transplant recipient by Etest. The class given is functional. In short, it runs like this:
as §1

Turning to `Nc1nc(=O)[nH]cc1F` [FLUCYTOSINE], the MIC with Nakaseomyces glabratus [1] is above 32 µg/mL; in the test with Nakaseomyces glabratus [2] it was 0.004 µg/mL (≈ 0.031 µM); in the test on Nakaseomyces glabratus [3], above 32 µg/mL; against Nakaseomyces glabratus [4], 0.004 µg/mL (≈ 0.031 µM); in the test with Nakaseomyces glabratus [5] it was 0.004 µg/mL (≈ 0.031 µM).
On to `CC[C@H](C)C[C@H](C)CCCCCCCCC(=O)N[C@H]1C[C@@H](O)[C@@H](NCCN)NC(=O)[C@@H]2[C@@H](O)CCN2C(=O)[C@H]([C@H](O)CCN)NC(=O)[C@H]([C@H](O)[C@@H](O)c2ccc(O)cc2)NC(=O)[C@@H]2C[C@@H](O)CN2C(=O)[C@H]([C@@H](C)O)NC1=O` [CASPOFUNGIN], for which the MIC is 0.125 µg/mL (≈ 0.114 µM) in the test on Nakaseomyces glabratus [1]; 0.19 µg/mL (≈ 0.174 µM) with Nakaseomyces glabratus [2]; 0.125 µg/mL (≈ 0.114 µM) with Nakaseomyces glabratus [3]; above 32 µg/mL in the test with Nakaseomyces glabratus [4]; above 32 µg/mL against Nakaseomyces glabratus [5].
For the compound `C[C@@H](c1ncncc1F)[C@](O)(Cn1cncn1)c1ccc(F)cc1F` [VORICONAZOLE], the MIC in the test with Nakaseomyces glabratus [1] stood at 0.047 µg/mL (≈ 0.135 µM); with Nakaseomyces glabratus [2] it was 0.25 µg/mL (≈ 0.716 µM); against Nakaseomyces glabratus [3], 0.125 µg/mL (≈ 0.358 µM); against Nakaseomyces glabratus [4], 16 µg/mL (≈ 45.8 µM); against Nakaseomyces glabratus [5], 12 µg/mL (≈ 34.4 µM).
On to `OC(Cn1cncn1)(Cn1cncn1)c1ccc(F)cc1F` [FLUCONAZOLE], for which the MIC in the test on Nakaseomyces glabratus [1] is 1 µg/mL (≈ 3.27 µM); in the test with Nakaseomyces glabratus [3], 2 µg/mL (≈ 6.53 µM); with Nakaseomyces glabratus [4], above 256 µg/mL; against Nakaseomyces glabratus [5] it was above 256 µg/mL.
`C[C@@H]1[C@H](O)[C@@H](C)/C=C/C=C/C=C/C=C/C=C/C=C/C=C/[C@H](O[C@@H]2O[C@H](C)[C@@H](O)[C@H](N)[C@@H]2O)C[C@@H]2O[C@](O)(C[C@@H](O)C[C@@H](O)[C@H](O)CC[C@@H](O)C[C@@H](O)CC(=O)O[C@H]1C)C[C@H](O)[C@H]2C(=O)O` [AMPHOTERICIN B]: the MIC with Nakaseomyces glabratus [1] is 0.75 µg/mL (≈ 0.812 µM); against Nakaseomyces glabratus [3], 2 µg/mL (≈ 2.16 µM); in the test with Nakaseomyces glabratus [4], 0.75 µg/mL (≈ 0.812 µM); against Nakaseomyces glabratus [5], 0.75 µg/mL (≈ 0.812 µM).

A word on the MIC: it is the smallest concentration in the dilution series that meets the test's criterion for growth inhibition. A lower MIC goes with greater potency.
